Measurements published in ChEMBL document CHEMBL4680306, “The 3-D conformational shape of N-naphthyl-cyclopenta[d]pyrimidines affects their potency as microtubule targeting agents and their antitumor activity” (Bioorg Med Chem, 2021).
The source made the active and inactive calls. No cut-off for these calls is given here.

Key:
MDA-MB-435 [1] = assay: Antiproliferative activity against human MDA-MB-435 cell line assessed as inhibition of cell proliferation at 10 uM measured after 48 hrs by SRB assay; format: functional
A10 [2] = assay: Induction of microtubule depolymerisation in rat A-10 cell line at 40 uM measured after 18 hrs by indirect immunofluorescence method
A10 [3] = assay: Potency index, ratio of CA-4 IC50 to test compound IC50 for induction of microtubule depolymerisation in rat A-10 cell line measured after 18 hrs by indirect immunofluorescence method
U-251 [4] = assay: Antitumour activity against human U251 cells xenografted in NCr athymic nude nu/nu mouse assessed as decrease in tumour growth at 50 mg/kg once in a week; format: functional, organism-based
U-251 [5] = assay: Cytotoxicity against human U251 cell line assessed as inhibition of cell growth after 48 hrs by SRB assay; format: functional, cell-based; details: U-251, 48 h
[6] = Relative resistance, ratio of IC50 for inhibition of beta3 Tubulin (unknown origin) expressed in human HeLa cell line assessed as inhibition of cell proliferation to IC50 antiproliferative activity against human HeLa cells
HeLa = assay: Antiproliferative activity against human HeLa cells assessed as decrease in cell growth measured after 48 hrs by SRB method; format: functional, cell-based
[7] = Antiproliferative activity against human SK-OV-3 MDR-1-6/6 cells expressing Pgp assessed as decrease in cell growth measured after 48 hrs by SRB method; format: functional; details: SK-OV-3, 48 h
MDA-MB-435 [8] = assay: Antiproliferative activity against human MDA-MB-435 cell line assessed as inhibition of cell proliferation measured after 48 hrs by SRB assay; format: functional, cell-based; details: MDA-MB-435, 48 h
Summary of the method: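 MDA-MB-435 melanoma cells were assessed by sulforhodamine B assay. IC50 is the mean ± SD of at least three independent experiments, each run in triplicate.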

[9] = Relative resistance, ratio of IC50 for antiproliferative activity against human SK-OV-3 MDR-1-6/6 cells expressing Pgp to IC50 antiproliferative activity against human SK-OV-3 cells; format: functional
[10] = Induction of microtubule depolymerisation in rat A-10 cell line measured after 18 hrs by indirect immunofluorescence method; details: a10
Summary of the method: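 Rat A-10 cells, chosen because they arrest in interphase without significant mitotic accumulation, were exposed to compounds for 18 h. Cellular microtubules were then visualized by indirect immunofluorescence. EC50 values come from at least three independent experiments.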

SK-OV-3 [11] = assay: Antiproliferative activity against human SK-OV-3 cells assessed as decrease in cell growth measured after 48 hrs by SRB method; format: functional, cell-based; details: SK-OV-3, 48 h
IGROV-1 = assay: Cytotoxicity against human IGROV-1 cells assessed as inhibition of cell growth measured after 48 hrs by SRB assay; format: functional
MOLT-4 = assay: Cytotoxicity against human MOLT-4 cells assessed as inhibition of cell growth measured after 48 hrs by SRB assay; format: functional
HCC 2998 = assay: Cytotoxicity against human HCC 2998 cells assessed as inhibition of cell growth measured after 48 hrs by SRB assay; format: functional
T47D = assay: Cytotoxicity against human T47D cells assessed as inhibition of cell growth measured after 48 hrs by SRB assay; format: functional
SK-OV-3 [12] = assay: Cytotoxicity against human SK-OV-3 cells assessed as inhibition of cell growth measured after 48 hrs by SRB assay; format: functional
K562 = assay: Cytotoxicity against human K562 cells assessed as inhibition of cell growth measured after 48 hrs by SRB assay; format: functional
SW-620 = assay: Cytotoxicity against human SW-620 cells assessed as inhibition of cell growth measured after 48 hrs by SRB assay; format: functional
LOX IMVI = assay: Cytotoxicity against human LOX IMVI cells assessed as inhibition of cell growth measured after 48 hrs by SRB assay; format: functional
MCF7 = assay: Cytotoxicity against human MCF7 cells assessed as inhibition of cell growth measured after 48 hrs by SRB assay; format: functional
OVCAR-4 = assay: Cytotoxicity against human OVCAR-4 cells assessed as inhibition of cell growth measured after 48 hrs by SRB assay; format: functional
[13] = Cytotoxicity against human SK-MEL-5 cells assessed as inhibition of cell growth measured after 48 hrs by SRB assay; format: functional
CCRF-CEM = assay: Cytotoxicity against human CCRF-CEM cells assessed as inhibition of cell growth measured after 48 hrs by SRB assay; format: functional
A549 = assay: Cytotoxicity against human A549 cells assessed as inhibition of cell growth measured after 48 hrs by SRB assay; format: functional
SF-539 = assay: Cytotoxicity against human SF-539 cells assessed as inhibition of cell growth measured after 48 hrs by SRB assay; format: functional
M14 = assay: Cytotoxicity against human M14 cells assessed as inhibition of cell growth measured after 48 hrs by SRB assay; format: functional
EKVX = assay: Cytotoxicity against human EKVX cells assessed as inhibition of cell growth measured after 48 hrs by SRB assay; format: functional
PC-3 = assay: Cytotoxicity against human PC-3 cells assessed as inhibition of cell growth measured after 48 hrs by SRB assay; format: functional
SR = assay: Cytotoxicity against human SR cells assessed as inhibition of cell growth measured after 48 hrs by SRB assay; format: functional
DU-145 = assay: Cytotoxicity against human DU-145 cells assessed as inhibition of cell growth measured after 48 hrs by SRB assay; format: functional
SK-MEL-2 = assay: Cytotoxicity against human SK-MEL-2 cells assessed as inhibition of cell growth measured after 48 hrs by SRB assay; format: functional
SNB-75 = assay: Cytotoxicity against human SNB-75 cells assessed as inhibition of cell growth measured after 48 hrs by SRB assay; format: functional
HOP-62 = assay: Cytotoxicity against human HOP-62 cells assessed as inhibition of cell growth measured after 48 hrs by SRB assay; format: functional
U-251 [14] = assay: Cytotoxicity against human U-251 cells assessed as inhibition of cell growth measured after 48 hrs by SRB assay; format: functional
BT-549 = assay: Cytotoxicity against human BT-549 cells assessed as inhibition of cell growth measured after 48 hrs by SRB assay; format: functional
786-0 = assay: Cytotoxicity against human 786-0 cells assessed as inhibition of cell growth measured after 48 hrs by SRB assay; format: functional
NCI/ADR-RES = assay: Cytotoxicity against human NCI/ADR-RES cells assessed as inhibition of cell growth measured after 48 hrs by SRB assay; format: functional
KM12 = assay: Cytotoxicity against human KM12 cells assessed as inhibition of cell growth measured after 48 hrs by SRB assay; format: functional
Malme-3M = assay: Cytotoxicity against human Malme-3M cells assessed as inhibition of cell growth measured after 48 hrs by SRB assay; format: functional
HOP-92 = assay: Cytotoxicity against human HOP-92 cells assessed as inhibition of cell growth measured after 48 hrs by SRB assay; format: functional
SF-295 = assay: Cytotoxicity against human SF-295 cells assessed as inhibition of cell growth measured after 48 hrs by SRB assay; format: functional
NCI-H23 = assay: Cytotoxicity against human NCI-H23 cells assessed as inhibition of cell growth measured after 48 hrs by SRB assay; format: functional
COLO 205 = assay: Cytotoxicity against human COLO 205 cells assessed as inhibition of cell growth measured after 48 hrs by SRB assay; format: functional
A498 = assay: Cytotoxicity against human A498 cells assessed as inhibition of cell growth measured after 48 hrs by SRB assay; format: functional
NCI-H226 = assay: Cytotoxicity against human NCI-H226 cells assessed as inhibition of cell growth measured after 48 hrs by SRB assay; format: functional
OVCAR-8 = assay: Cytotoxicity against human OVCAR-8 cells assessed as inhibition of cell growth measured after 48 hrs by SRB assay; format: functional
HCT-116 = assay: Cytotoxicity against human HCT-116 cells assessed as inhibition of cell growth measured after 48 hrs by SRB assay; format: functional
HL-60(TB) = assay: Cytotoxicity against human HL-60(TB) cells assessed as inhibition of cell growth measured after 48 hrs by SRB assay; format: functional
Hs-578T = assay: Cytotoxicity against human Hs-578T cells assessed as inhibition of cell growth measured after 48 hrs by SRB assay; format: functional
HT-29 = assay: Cytotoxicity against human HT-29 cells assessed as inhibition of cell growth measured after 48 hrs by SRB assay; format: functional
OVCAR-3 = assay: Cytotoxicity against human OVCAR-3 cells assessed as inhibition of cell growth measured after 48 hrs by SRB assay; format: functional
SN12C = assay: Cytotoxicity against human SN12C cells assessed as inhibition of cell growth measured after 48 hrs by SRB assay; format: functional
SNB-19 = assay: Cytotoxicity against human SNB-19 cells assessed as inhibition of cell growth measured after 48 hrs by SRB assay; format: functional
SF-268 = assay: Cytotoxicity against human SF-268 cells assessed as inhibition of cell growth measured after 48 hrs by SRB assay; format: functional
UACC-62 = assay: Cytotoxicity against human UACC-62 cells assessed as inhibition of cell growth measured after 48 hrs by SRB assay; format: functional
NCI-H460 = assay: Cytotoxicity against human NCI-H460 cells assessed as inhibition of cell growth measured after 48 hrs by SRB assay; format: functional
MDA-MB-435 [15] = assay: Cytotoxicity against human MDA-MB-435 cells assessed as inhibition of cell growth measured after 48 hrs by SRB assay; format: functional
OVCAR-5 = assay: Cytotoxicity against human OVCAR-5 cells assessed as inhibition of cell growth measured after 48 hrs by SRB assay; format: functional
SK-MEL-28 = assay: Cytotoxicity against human SK-MEL-28 cells assessed as inhibition of cell growth measured after 48 hrs by SRB assay; format: functional
[16] = Inhibition of bovine tubulin polymerization assessed as reduction in extent of assembly preincubated for 15 mins followed by addition of reaction mixture measured after 20 mins by turbidimetric assay; parameters: species or system Bos taurus
Summary of the method: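 After chilling, GTP was added (0.4 mM final). Turbidity at 350 nm was read after a jump from 0 °C to 30 °C.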

COc1ccc(Nc2nc(C)nc3c2CC(C)C3)cc1 (stereo not given)
inhibition at 10 µM (MDA-MB-435 [1]): 7% | Activity (A10 [2]): inactive | Ratio IC50 (A10 [3]): 3

Cn1nnc2c(C(N)=O)ncn2c1=O
inhibition (U-251 [4]): Active

COc1cccc2c(N(C)c3nc(C)nc4c3CCC4)cccc12
IC50 (U-251 [5]): 38.9 nM | Ratio IC50 [6]: 0.7 | IC50 (HeLa): 1200 nM | IC50 [7]: 1300 nM | IC50 (MDA-MB-435 [8]): 820 nM | Ratio IC50 [9]: 1.1 | EC50 [10]: 3.7 µM | IC50 (SK-OV-3 [11]): 1200 nM

COc1cccc2cc(N(C)c3nc(N)nc4c3CCC4)ccc12
Ratio IC50 [6]: 0.8 | IC50 (HeLa): 12.6 nM | IC50 [7]: 19.6 nM | IC50 (MDA-MB-435 [8]): 8.7 nM | Ratio IC50 [9]: 1.3 | EC50 [10]: 0.026 µM | IC50 (SK-OV-3 [11]): 14.9 nM

CC(=O)O[C@H]1C(=O)[C@@]2(C)[C@H]([C@H](OC(=O)c3ccccc3)[C@]3(O)C[C@H](OC(=O)[C@H](O)[C@@H](NC(=O)c4ccccc4)c4ccccc4)C(C)=C1C3(C)C)[C@]1(OC(C)=O)CO[C@@H]1C[C@@H]2O [PACLITAXEL]
GI50 (IGROV-1): 6.3 nM | GI50 (MOLT-4): 5 nM | GI50 (HCC 2998): 1 nM | GI50 (T47D): 12.5 nM | GI50 (SK-OV-3 [12]): 6.3 nM | GI50 (K562): 6.3 nM | GI50 (SW-620): 4 nM | GI50 (LOX IMVI): 5 nM | GI50 (MCF7): 4 nM | GI50 (OVCAR-4): 630 nM | GI50 [13]: 5 nM | GI50 (CCRF-CEM): 5 nM | GI50 (A549): 6.3 nM | GI50 (SF-539): 5 nM | GI50 (M14): 5 nM | GI50 (EKVX): 79 nM | GI50 (PC-3): 6.3 nM | GI50 (SR): 6.3 nM | GI50 (DU-145): 6.3 nM | GI50 (SK-MEL-2): 400 nM | GI50 (SNB-75): 7.9 nM | GI50 (HOP-62): 19 nM | GI50 (U-251 [14]): 6.3 nM | GI50 (BT-549): 4 nM | GI50 (786-0): 39 nM | GI50 (NCI/ADR-RES): 630 nM | GI50 (KM12): 5 nM | GI50 (Malme-3M): 50 nM | GI50 (HOP-92): 25 nM | GI50 (SF-295): 25 nM | GI50 (NCI-H23): 6.3 nM | GI50 (COLO 205): 7.9 nM | GI50 (A498): 7.9 nM | GI50 (NCI-H226): 3.9 nM | GI50 (OVCAR-8): 7.9 nM | GI50 (HCT-116): 4 nM | GI50 (HL-60(TB)): 4 nM | GI50 (Hs-578T): 5 nM | GI50 (HT-29): 5 nM | GI50 (OVCAR-3): 4 nM | GI50 (SN12C): 6.3 nM | GI50 (SNB-19): 10 nM | GI50 (SF-268): 5 nM | GI50 (UACC-62): 5 nM | GI50 (NCI-H460): 6.3 nM | GI50 (MDA-MB-435 [15]): 4 nM | GI50 (OVCAR-5): 7.9 nM | GI50 (SK-MEL-28): 400 nM

COc1ccc2c(N(C)c3ncnc4c3CCC4)cccc2c1
IC50 (U-251 [5]): 133 nM | IC50 [16]: > 20 µM | EC50 [10]: > 10 µM
